Results reported in ChEMBL document CHEMBL1124049, “Synthesis and biological characterization of pyridohomotropanes. Structure-activity relationships of conformationally restricted nicotinoids” (J Med Chem, 1988).

Key:
[1] = target: Neuronal acetylcholine receptor; experiment: Inhibition of (-)-[3H]nicotine binding to rat brain membranes; format: cell membranes, Membrane
Method in brief: (§1)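 Membranes from whole rat brain or Torpedo electric organ, homogenized in 30 volumes 0.05 M NaH2PO4 pH 7.0 and spun at 50000g for 30 min. Each tube held 2 mg brain protein or 1 mg electric organ protein, 1 × 10⁻⁹ M radioligand (final), and varied agent concentrations in 0.05 M NaPO4 pH 7.0.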

Acetylcholine receptor [2] = target: T1, Acetylcholine receptor (Torpedo californica, UniProt P02710+P02712+P02714+P02718); experiment: Inhibition of [3H]MCC binding to torpedo electroplax membranes; method in brief: as §1
T1 sequence (P02710 whole entry): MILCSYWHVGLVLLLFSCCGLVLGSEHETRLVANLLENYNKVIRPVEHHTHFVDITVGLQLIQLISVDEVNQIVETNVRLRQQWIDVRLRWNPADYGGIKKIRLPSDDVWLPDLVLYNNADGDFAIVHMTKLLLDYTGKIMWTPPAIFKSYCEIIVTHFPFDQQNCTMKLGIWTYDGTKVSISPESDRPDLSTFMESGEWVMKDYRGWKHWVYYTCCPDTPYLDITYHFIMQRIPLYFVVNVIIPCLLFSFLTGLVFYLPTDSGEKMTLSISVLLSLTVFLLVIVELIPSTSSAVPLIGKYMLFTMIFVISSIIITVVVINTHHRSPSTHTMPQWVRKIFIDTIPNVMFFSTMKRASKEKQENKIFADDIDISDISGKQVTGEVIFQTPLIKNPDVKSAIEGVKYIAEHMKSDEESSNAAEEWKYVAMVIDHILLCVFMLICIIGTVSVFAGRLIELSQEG
T1 sequence (P02712 whole entry): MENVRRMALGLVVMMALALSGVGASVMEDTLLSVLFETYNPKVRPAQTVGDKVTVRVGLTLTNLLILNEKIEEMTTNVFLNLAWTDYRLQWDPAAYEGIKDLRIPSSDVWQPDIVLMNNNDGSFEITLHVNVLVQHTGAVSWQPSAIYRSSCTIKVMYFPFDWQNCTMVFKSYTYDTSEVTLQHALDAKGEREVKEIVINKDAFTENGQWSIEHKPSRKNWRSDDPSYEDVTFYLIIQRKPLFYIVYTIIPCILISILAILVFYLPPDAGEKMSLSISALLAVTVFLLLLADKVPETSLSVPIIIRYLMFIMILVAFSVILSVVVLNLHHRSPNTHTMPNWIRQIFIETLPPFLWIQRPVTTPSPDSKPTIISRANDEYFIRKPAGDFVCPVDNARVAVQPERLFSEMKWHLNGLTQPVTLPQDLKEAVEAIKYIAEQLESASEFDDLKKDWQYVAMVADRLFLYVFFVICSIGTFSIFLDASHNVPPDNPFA
T1 sequence (P02718 whole entry): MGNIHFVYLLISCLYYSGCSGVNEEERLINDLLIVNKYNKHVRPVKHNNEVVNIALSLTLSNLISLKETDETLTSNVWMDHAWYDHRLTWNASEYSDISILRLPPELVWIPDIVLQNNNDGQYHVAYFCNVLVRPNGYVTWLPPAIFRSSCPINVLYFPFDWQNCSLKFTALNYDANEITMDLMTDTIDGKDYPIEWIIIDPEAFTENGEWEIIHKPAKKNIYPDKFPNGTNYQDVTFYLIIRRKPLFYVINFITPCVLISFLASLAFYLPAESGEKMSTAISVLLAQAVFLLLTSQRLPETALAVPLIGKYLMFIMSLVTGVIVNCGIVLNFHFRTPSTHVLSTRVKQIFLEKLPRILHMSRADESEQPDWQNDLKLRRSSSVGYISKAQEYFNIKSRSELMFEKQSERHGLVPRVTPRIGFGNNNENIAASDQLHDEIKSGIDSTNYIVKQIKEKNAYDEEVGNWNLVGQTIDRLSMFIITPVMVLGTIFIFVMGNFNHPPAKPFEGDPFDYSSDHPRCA
T1 sequence (P02714 whole entry): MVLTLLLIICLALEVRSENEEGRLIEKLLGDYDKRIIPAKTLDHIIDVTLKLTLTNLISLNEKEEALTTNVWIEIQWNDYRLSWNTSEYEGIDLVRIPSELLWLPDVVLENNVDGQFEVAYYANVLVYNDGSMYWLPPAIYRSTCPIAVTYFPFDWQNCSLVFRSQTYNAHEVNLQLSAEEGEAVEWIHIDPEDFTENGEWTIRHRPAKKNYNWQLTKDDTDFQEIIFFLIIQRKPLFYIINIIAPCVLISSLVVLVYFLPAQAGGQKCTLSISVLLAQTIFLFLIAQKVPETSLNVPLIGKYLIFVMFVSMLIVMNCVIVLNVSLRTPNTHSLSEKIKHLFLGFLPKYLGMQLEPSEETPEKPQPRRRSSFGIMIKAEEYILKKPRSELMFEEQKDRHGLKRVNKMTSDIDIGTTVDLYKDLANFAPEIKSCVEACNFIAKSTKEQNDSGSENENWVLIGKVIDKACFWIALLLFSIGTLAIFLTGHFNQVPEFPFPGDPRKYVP

Acetylcholine receptor [3] = target: T1, Acetylcholine receptor; experiment: inhibition of (-)-[3H]nicotine binding to torpedo electroplax membranes; method in brief: as §1
Rattus norvegicus [4] = species on record: Rattus norvegicus; experiment: Effective dose required to produce prostration after injection into rat's fourth ventricle; format: functional
Method in brief: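 Rats given various doses into the fourth ventricle through chronically implanted cannulae, in 1 μL. Prostration of the limbs was scored, from hind-limb prostration with forelimb weakness up to prostration of all four limbs.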

Rattus norvegicus [5] = species on record: Rattus norvegicus; experiment: Potency for prostration assay, relative to PHT; format: functional
[6] = target: Neuronal acetylcholine receptor; experiment: Inhibition of [3H]MCC binding to rat brain membranes; format: cell membranes, Membrane; method in brief: as §1

Compound | IC50 [1] [nM] | IC50 (Acetylcholine receptor [2]) [nM] | IC50 (Acetylcholine receptor [3]) [nM] | ED50 (Rattus norvegicus [4]) [nmol] | Relative potency (Rattus norvegicus [5]) | IC50 [6] [nM]
c1cc2c(cn1)C1CCC(CC2)N1 (centres undefined) | 5 | 0.1 | 1 | 10 | 1 | 10
CN1C2CCc3ccncc3C1CC2 (centres undefined) | 1000 | 2000 | 800 | 500 | 0.02 | 3000
c1cncc([C@@H]2CCCN2)c1 [NORNICOTINE] | – | 300 | 100 | 75 | – | –
Cc1nccc2c1C1CCC(CC2)N1 (centres undefined) | 900 | 300 | 300 | 500 | 0.02 | 700
CN1CCC[C@H]1c1cccnc1 [NICOTINE] | – | 1 | 4 | 10 | – | –
